How the values were obtained:
[1] = Cytotoxicity against human TZM-bl assessed as cell viability at 4 uM after 2 days; assay type: cell-based; settings: 48 h
Procedure, shortened: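 Toxicity to TZM-bl cells was checked within the single-cycle infection assay at 4 μM.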

[2] = test system: Human immunodeficiency virus 1; test: Antiviral activity against HIV1 NL4-3 infected in human TZM-bl cells assessed as reduction in luciferase gene expression by luminescence assay; assay type: functional, organism-based; settings: Human immunodeficiency virus 1, NL4-3, TZM-bl
Procedure, shortened: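 Single-cycle HIV-1 NL4-3 infection of TZM-bl cells; HIV-1 tat-driven luciferase expression after viral entry read as the measure of inhibition. […] control is NL4-3 infection without compound. Values are the mean of two or more independent experiments with standard deviation.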

SMILES | Activity [1] | EC50 [2]
C=C(C)[C@@H]1CC[C@]2(C(=O)NCCCCCCCCCC(=O)N[C@@H](CCC(N)=O)C(=O)OC)CC[C@]3(C)[C@H](CC[C@@H]4[C@@]5(C)CC[C@H](O)C(C)(C)[C@@H]5CC[C@]43C)[C@@H]12 | Non-toxic | 60 nM
C=C(C)[C@@H]1CC[C@]2(C(=O)NCCOCCOCCNC(=O)Cc3nnn[nH]3)CC[C@]3(C)[C@H](CC[C@@H]4[C@@]5(C)CC[C@H](O)C(C)(C)[C@@H]5CC[C@]43C)[C@@H]12 | Non-toxic | > 4000 nM
C=C(C)[C@@H]1CC[C@]2(C(=O)NCCCCCCC(=O)N[C@@H](CCC(N)=O)C(=O)OC)CC[C@]3(C)[C@H](CC[C@@H]4[C@@]5(C)CC[C@H](O)C(C)(C)[C@@H]5CC[C@]43C)[C@@H]12 | Non-toxic | > 4000 nM
C=C(C)[C@@H]1CC[C@]2(C(=O)NCCCCCCCCNC(=O)[C@@H]3CCCN3C(=O)OC(C)(C)C)CC[C@]3(C)[C@H](CC[C@@H]4[C@@]5(C)CC[C@H](O)C(C)(C)[C@@H]5CC[C@]43C)[C@@H]12 | Non-toxic | 160 nM
C=C(C)[C@@H]1CC[C@]2(C(=O)NCCCCCCCCNC(=O)[C@H](C)NC(=O)OC(C)(C)C)CC[C@]3(C)[C@H](CC[C@@H]4[C@@]5(C)CC[C@H](O)C(C)(C)[C@@H]5CC[C@]43C)[C@@H]12 | Non-toxic | 90 nM
C=C(C)[C@@H]1CC[C@]2(C(=O)NCCCCC/C=C/C(=O)NCC(=O)O)CC[C@]3(C)[C@H](CC[C@@H]4[C@@]5(C)CC[C@H](O)C(C)(C)[C@@H]5CC[C@]43C)[C@@H]12 | Non-toxic | 150 nM
C=C(C)[C@@H]1CC[C@]2(C(=O)NCCCCCCCCC(=O)NCCC#N)CC[C@]3(C)[C@H](CC[C@@H]4[C@@]5(C)CC[C@H](O)C(C)(C)[C@@H]5CC[C@]43C)[C@@H]12 | Non-toxic | 340 nM
C=C(C)[C@@H]1CC[C@]2(C(=O)NCCCCCCCC(=O)N[C@@H](CCC(N)=O)C(=O)OC)CC[C@]3(C)[C@H](CC[C@@H]4[C@@]5(C)CC[C@H](O)C(C)(C)[C@@H]5CC[C@]43C)[C@@H]12 | Non-toxic | 140 nM
C=C(C)[C@@H]1CC[C@]2(C(=O)NCCCCCCCCCC(=O)N[C@@H](CC(N)=O)C(=O)OC)CC[C@]3(C)[C@H](CC[C@@H]4[C@@]5(C)CC[C@H](O)C(C)(C)[C@@H]5CC[C@]43C)[C@@H]12 | Non-toxic | 80 nM
C=C(C)[C@@H]1CC[C@]2(C(=O)NCCCCC/C=C/C(=O)O)CC[C@]3(C)[C@H](CC[C@@H]4[C@@]5(C)CC[C@H](O)C(C)(C)[C@@H]5CC[C@]43C)[C@@H]12 | Non-toxic | > 4000 nM
C=C(C)[C@@H]1CC[C@]2(C(=O)NCCOCCOCCNC(C)=O)CC[C@]3(C)[C@H](CC[C@@H]4[C@@]5(C)CC[C@H](O)C(C)(C)[C@@H]5CC[C@]43C)[C@@H]12 | Non-toxic | > 4000 nM
C=C(C)[C@@H]1CC[C@]2(C(=O)NCCCCCCCCCNC(=O)[C@H](CCC(N)=O)NC(=O)OC(C)(C)C)CC[C@]3(C)[C@H](CC[C@@H]4[C@@]5(C)CC[C@H](O)C(C)(C)[C@@H]5CC[C@]43C)[C@@H]12 | Non-toxic | 120 nM
C=C(C)[C@@H]1CC[C@]2(C(=O)NCCCCCCCCC(=O)N[C@@H](CC(N)=O)C(=O)OC)CC[C@]3(C)[C@H](CC[C@@H]4[C@@]5(C)CC[C@H](O)C(C)(C)[C@@H]5CC[C@]43C)[C@@H]12 | Non-toxic | 110 nM
C=C(C)[C@@H]1CC[C@]2(C(=O)NCCCCCCCCC(=O)N[C@@H](CCC(=O)OC)C(=O)OC)CC[C@]3(C)[C@H](CC[C@@H]4[C@@]5(C)CC[C@H](O)C(C)(C)[C@@H]5CC[C@]43C)[C@@H]12 | Non-toxic | 60 nM
